Hits are enriched below; roughly 1.7% of the tested compounds scored in any of these assays.
GALR2 ag = GALR2 receptor agonists, primary screen, cell-based; activation, % (test concentration not listed); Galanin receptor type 2 (Homo sapiens), O43603; GALR2-expressing cells, agonist activation read-out; hit rate 0.48% among 140,000; in the data active = activation above about 5%, passing the limit was not always enough;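 also: 0% = vehicle buffer wells and 100% = reference agonist at full effect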
Target sequence (O43603 whole entry, looked up): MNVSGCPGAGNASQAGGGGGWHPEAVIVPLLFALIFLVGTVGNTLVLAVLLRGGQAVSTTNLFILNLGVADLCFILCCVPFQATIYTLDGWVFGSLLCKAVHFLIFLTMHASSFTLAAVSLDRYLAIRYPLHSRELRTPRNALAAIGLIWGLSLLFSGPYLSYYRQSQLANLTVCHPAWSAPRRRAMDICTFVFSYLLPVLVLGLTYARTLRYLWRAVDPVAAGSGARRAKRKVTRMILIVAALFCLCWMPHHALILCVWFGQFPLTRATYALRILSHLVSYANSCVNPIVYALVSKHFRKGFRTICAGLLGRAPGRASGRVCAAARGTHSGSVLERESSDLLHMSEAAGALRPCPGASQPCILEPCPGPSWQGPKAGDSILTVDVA
S1P2 blocker = human S1P2 receptor antagonists, primary screen, cell-based; hit rate 0.21% among 97,000; cell-based S1P2 antagonist assay, inhibition at 5 uM; inhibition, % at 5 µM; in the data active = inhibition above about 45%;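 also: CRE beta-lactamase reporter cells expressing human S1P2 stimulated with S1P; 0% = agonist at EC80 alone and 100% = agonist plus reference antagonist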
EphB4 antag = EphB4-ephrin-B2 interaction antagonists, primary screen, biochemical, TNYL-RAW peptide probe, fluorescence polarization | hit rate 0.15% among 97,000 | Ephrin type-B receptor 4 (Homo sapiens), P54760 | inhibition, % at 7 µM | EphB4 LBD / TNYL-RAW-Alexa532 peptide | AID 720, 2007;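 active = inhibition above the screen-wide mean inhibition plus 3 SD, cut at about 15% in these data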;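 also: 0% = DMSO wells and 100% = excess unlabeled TNYL-RAW peptide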
GALR2 antag = GALR2 antagonists in receptor-expressing cells, primary screen | Galanin receptor type 2 (Homo sapiens), O43603 | antagonist mode | inhibition, % at 4 µM | hit rate 0.39% among 140,000 | AID 828, 2007;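 also: cells stimulated with galanin 1-16 at roughly its EC80; 0% = agonist challenge control and 100% = basal control without agonist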
HIV Rev-RRE inh = HIV-1 Rev-RRE binding inhibitors, primary screen, biochemical, FRET, protein-RNA interaction; inhibition, % at 8 µM; hit rate 0.79% among 97,000; Rev peptide-RRE RNA binding;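 active = inhibition above the screen-wide mean plus 3 SD, cut at about 35% in these data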;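 also: 0% = median DMSO wells and 100% = median Neomycin B control wells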
Target sequence (P05866 whole entry, looked up): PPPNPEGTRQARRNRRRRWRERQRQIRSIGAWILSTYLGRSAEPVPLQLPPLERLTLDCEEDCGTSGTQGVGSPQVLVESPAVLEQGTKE
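Test system: Cy5-tagged RRE RNA duplex with fluorescein-tagged Rev peptide; Probe or stimulus: labelled Rev peptide; Schedule: 5 min preincubation and 15 min binding, 25 °C; Signal: FRET fluorescence readout; Evaluation: % inhibition from 671/540 nm acceptor-to-donor ratio, scaled between controls; Control set: DMSO and neomycin B.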
S1P2 ag = S1P2 receptor agonists, primary screen, cell-based | S1P2-expressing cell line, agonist reporter read-out | activation, % at 4.5 µM | hit rate 0.46% among 97,000 | AID 729, 2007; in the data active = activation above about 16%;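 also: 0% = vehicle low control and 100% = maximal reference agonist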
GALR2 ant conf = GALR2 antagonists, retest of hits, confirmation, cell-based; inhibition, % at 4 µM; AID 866, 2007; GALR2-expressing cells, antagonist mode, inhibition; hit rate 60% among 480; shares compounds with GALR2 antag;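 also: cells stimulated with galanin at about its EC80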
BLA inh counter = inhibitors of NFAT-driven beta-lactamase reporter, confirmation, counter-screen for GALR2 antagonist project, CHO NFAT-bla cells, FRET readout; shares compounds with GALR2 antag; thapsigargin-stimulated; inhibition, % at 4.2 µM; hit rate 36% among 480; AID 867, 2007;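 active = inhibition above the mean inhibition across tested compounds plus 3 SD, cut at about 27% in these data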;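 also: 0% = 500 nM thapsigargin stimulated wells and 100% = unstimulated BSA only wells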
* marks the source's active call; other numbers are inactive results; x = not tested or not shown; [ ] = remark or other dose. Rule as the data show it, unless noted: active = inhibition above about 27%; inactive = the rest.

SMILES	GALR2 ag	S1P2 blocker	EphB4 antag	GALR2 antag	HIV Rev-RRE inh	S1P2 ag	GALR2 ant conf	BLA inh counter
O=C(OCn1ncc(Br)c(Br)c1=O)c1c(F)cccc1F	-5	69*	3	96*	2	-7	94*	98*
CCOC(=O)C1=C(Cc2ccc(OC)cc2)C(=O)c2ccccc2C1=O	-3	33	1	32*	-23	-14	20	17
CCOc1cc(/C=C2\CCCC(C(=O)C(F)(F)F)=C2O)ccc1O	0	x	x	8	x	x	x	x
Cc1cc(C)cc(N(CC(=O)NCc2cccnc2)S(C)(=O)=O)c1	0	20	-4	-5	6	-2	x	x
CC12CCC(c3c1nc1ccccc1[n+]3[O-])C2(C)C (stereo not drawn)	0	x	x	2	x	x	x	x
COc1ccccc1NC(=O)c1[nH]c(C)c(C(C)=O)c1C	-2	7	-5	28*	3	-5	33*	10
CC(C)C(=O)NC(NC(=S)Nc1ccc(S(N)(=O)=O)cc1)C(Cl)(Cl)Cl (stereo not drawn)	0	x	x	3	x	x	x	x
CCOc1ccc(C(=O)CSc2nnc3ccccn23)cc1	-2	-16	0	-7	0	-5	x	x
CNC(=S)Nc1ccc(Nc2ccccc2)cc1	-4	-5	-9	9	4	-11	x	x
O=c1[nH][nH]c(-c2ccccc2)c1C=Nc1ccc(Cl)cc1	-3	18	0	29*	8	-3	19	0
Oc1sc(C=Nc2ccccc2)c2ccccc12	-2	32	-1	39*	120*[fluorescence artefact?]	-6	30*	28*
CCn1nnnc1SCC(=O)NCc1cccs1	0	4	-2	-1	6	-5	x	x
Cc1ccc(C2CC(c3cccs3)n3nc(N)nc3N2)cc1 (stereo not drawn)	0	10	12	0	30	-3	x	x
COC(=O)c1ccc(COC(=O)c2[nH]c(C)c(C(C)=O)c2C)o1	0	29	1	27*	6	-2	30*	2
CCOc1ccc(C2=Nn3c(nnc3-c3ccccc3OC)SC2)cc1	5.3*	6	-2	33*	6	5	32*	60*
Clc1cc(Sc2ccc(Br)cc2)nnc1-c1ccccc1	-1	-8	6	10	8	5	x	x
COC(=O)c1ccc2nc(C)c(C)nc2c1	-2	-1	1	-9	5	-5	x	x
c1ccc2c(c1)[nH]c1c(NCC3CCCO3)ncnc12 (stereo not drawn)	0	10	-5	28*	1	-11	27*	5
Cn1cnc([N+](=O)[O-])c1S(=O)(=O)c1ccc(Cl)cc1	-1	x	x	38*	x	x	41*	21
c1nc(NCC2CCCO2)c2[nH]cnc2n1 (stereo not drawn)	-1	6	1	0	5	-7	x	x
CC(=O)c1c(C)[nH]c(C(=O)OCC(=O)Nc2ccc(Cl)cc2[N+](=O)[O-])c1C	0	x	x	36*	x	x	51*	19
O=C(N/N=C\C=C\c1ccc2c(c1)OCO2)C1COc2ccccc2O1 (stereo not drawn)	-1	x	x	-6	x	x	x	x
O=C(NC1CCCC1)C(c1ccsc1)N(C(=O)Cc1cccs1)c1ccccc1 (stereo not drawn)	-3	-24	-6	17	-1	-1	x	x
Cc1onc(-c2ccccc2)c1C(=O)Nc1nc2c(s1)CCCC2	-1	-9	1	27*	15	-2	8	4
CCCCOCCCNc1ncnc2c1[nH]c1ccccc12	-1	29	-11	47*	9	-1	31*	23
SMILES	GALR2 ag	S1P2 blocker	EphB4 antag	GALR2 antag	HIV Rev-RRE inh	S1P2 ag	GALR2 ant conf	BLA inh counter
COc1ccnc(NCc2cccnc2)c1C#N	-2	6	4	-2	0	-1	x	x
Cc1cccc(NC2=Nc3ccccc3N3C2=Nc2c(c(C)nn2-c2ccccc2)C3c2ccc(O)c(O)c2)c1 (stereo not drawn)	3	80*	3	45*	9	-8	44*	68*
N=c1c(C(=O)NCc2ccco2)cc2c(=O)n3ccccc3nc2n1Cc1ccccc1	4	2	1	5	9	14	x	x
O=C1OCC(CO)(CO)N=C1NNc1ccc(Cl)c(Cl)c1	-2	0	-3	24	0	-4	x	x
Cn1nc(-c2ccc(Cl)cc2)nc2c(=O)n(C)c(=O)nc1-2	4	99*	0	94*	26	-3	100*	95*
CCCC(=O)Nc1ccccc1NC(=O)CN(C)S(=O)(=O)c1ccccc1	-1	1	2	1	2	-2	x	x
CCCCN(C)CC(O)Cn1cc(/C=C/C(=O)c2cccs2)c2ccccc21 (stereo not drawn)	1	x	x	50*	x	x	29*	43*
CCOC(=O)/C(=C\c1cccnc1)C(=O)c1cc(C(C)=O)c(Nc2ccccc2)s1	-3	60*	-2	54*	7	15	79*	71*
Cc1ccc2nc(NNC(=O)c3ccc(S(=O)(=O)N4CCc5ccccc5C4)cc3)sc2c1	-3	x	x	-3	x	x	x	x
CC(C)(C)c1cc[n+](-c2nc([O-])sc2C=O)cc1	-2	x	x	10	x	x	x	x
CC1C/C(=C\c2cccnc2)C(=O)/C(=C/c2cccnc2)C1 (stereo not drawn)	-1	x	x	36*	x	x	44*	20
CCN1c2ccccc2NC2N=C(OC)C(c3ccccc3)C21 (stereo not drawn)	0	8	1	-6	-3	-2	x	x
Cc1ccc2nsnc2c1NC(=O)c1cccnc1Cl	0	x	x	-4	x	x	x	x
COc1ccc(CS(=O)(=O)/C(Cl)=C(/Cl)C(=O)Nc2ccc(OC)nc2)cc1	-4	95*	0	93*	1	-14	92*	92*
Cc1cc(Cl)ccc1OCC(=O)NCCOc1nc(N2CCOCC2)nc(N2CCOCC2)n1	0	13	1	-11	2	-3	x	x
O=S(=O)(Nc1cc(Sc2cccc3cccnc23)c(O)c2ccccc12)c1ccc(F)cc1	-2	x	x	34*	x	x	27	17
O=C(CSc1ccc(Cl)cc1)N1CCOCC1	-2	-5	5	29*	9	-5	-2	-4
COc1ccc(S(=O)(=O)Nc2cc(Sc3ncn[nH]3)c(O)c3ccccc23)cc1	0	5	-4	49*	-10	-2	17	16
COc1ccc(OC)c(S(=O)(=O)N2CCCCCC2)c1	-2	x	x	28*	x	x	2	0
c1ccc(-c2ccc(OCCOCCn3cncn3)cc2)cc1	-1	1	-3	-6	-3	0	x	x

Source: PubChem BioAssay (The Scripps Research Institute Molecular Screening Center)
